Square brackets hold non-standard residues; d marks the D form. Peptide text beside a SMILES is read from it. Gly(N-4-hydroxybenzyl) = O=C(O)CNCc1ccc(O)cc1; Gly(N-(CH2)3-guanidino) = N=C(N)NCCCNCC(=O)O; hLeu = CC(C)CC[C@H](N)C(=O)O; NMeNva = CCC[C@H](NC)C(=O)O; Nva = CCC[C@H](N)C(=O)O; Dap = NC[C@H](N)C(=O)O; NPrGly = CCCNCC(=O)O
Tests used:
[1] = target: T1, RAC-alpha serine/threonine-protein kinase (Homo sapiens, UniProt P31749); assay: Inhibition of PKB at 100 uM by radioactive kinase assay relative to control
Method in brief: (§1)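 PKB/Akt enzyme HisAPHPKBEEEFlag, partly purified in one step on Ni-NTA agarose. The radioactive kinase reaction contains 50 mM Hepes pH 7.4, 0.1 mM EGTA, 0.1% 2-mercaptoethanol, 10 mM magnesium acetate, 3 uM RPRTSSF peptide substrate, 10 uM [γ32P]ATP and 0.005 units enzyme. Inhibition is given as percent reduction of activity against a no-inhibitor control. IC50 values, with 95% confidence ranges, come from curve fitting.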

[2] = target: T1, RAC-alpha serine/threonine-protein kinase; assay: Inhibition of PKB at 5 uM by radioactive kinase assay relative to control; method in brief: as §1

T1 sequence (P31749 whole entry): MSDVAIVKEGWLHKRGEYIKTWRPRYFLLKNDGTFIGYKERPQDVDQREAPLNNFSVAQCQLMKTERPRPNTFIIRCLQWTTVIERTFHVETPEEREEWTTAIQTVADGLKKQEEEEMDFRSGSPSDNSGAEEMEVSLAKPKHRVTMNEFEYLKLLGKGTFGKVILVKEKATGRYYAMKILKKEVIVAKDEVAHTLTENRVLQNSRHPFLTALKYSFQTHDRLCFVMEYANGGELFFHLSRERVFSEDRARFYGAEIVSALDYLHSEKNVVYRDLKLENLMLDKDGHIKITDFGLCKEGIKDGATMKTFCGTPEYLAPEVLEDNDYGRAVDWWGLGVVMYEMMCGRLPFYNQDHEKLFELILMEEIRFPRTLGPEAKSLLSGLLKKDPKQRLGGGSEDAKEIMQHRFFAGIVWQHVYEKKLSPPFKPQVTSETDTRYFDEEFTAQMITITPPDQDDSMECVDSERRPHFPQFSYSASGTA

Compound	inhibition [1]	inhibition [2]
CCC[C@H](NC(=O)[C@H](CCCNC(=N)N)NC(=O)[C@@H]1CCCN1C(=O)[C@H](CCCNC(=N)N)NC(C)=O)C(=O)N[C@@H](Cc1ccc(O)cc1)C(=O)N[C@@H](CN)C(=O)N[C@@H](CCC(C)C)C(=O)O (HELM PEPTIDE1{[ac].R.P.R.[Nva].Y.[NC[C@H](N[*:1])C(=O)[*:2]].[CC(C)CC[C@H](N[*:1])C(=O)O]}$$$$V2.0)	66%	–
CCC[C@H](NC(=O)[C@H](CCCNC(=N)N)NC(=O)[C@@H]1CCCN1C(=O)[C@H](CCCNC(=N)N)NC(C)=O)C(=O)N[C@@H](Cc1ccc(O)cc1)C(=O)N(C)[C@@H](CN)C(=O)N[C@@H](CCC(C)C)C(=O)O (HELM PEPTIDE1{[ac].R.P.R.[Nva].Y.[CN([C@@H](CN)C(=O)[*:2])[*:1]].[CC(C)CC[C@H](N[*:1])C(=O)O]}$$$$V2.0)	1%	–
CCC[C@H](NC(=O)[C@H](CCCNC(=N)N)NC(=O)[C@@H]1CCCN1C(=O)[C@H](CCCNC(=N)N)NC(C)=O)C(=O)N[C@@H](Cc1ccc(O)cc1)C(=O)N[C@@H](CN)C(=O)N(CC(N)=O)CC(C)CC (some centres not stated) (HELM PEPTIDE1{[ac].R.P.R.[Nva].Y.[NC[C@H](N[*:1])C(=O)[*:2]].[CCC(C)CN(CC(=O)[*:2])[*:1]].[am]}$$$$V2.0)	1%	–
CCC[C@H](NC(=O)[C@H](CCCNC(=N)N)NC(=O)[C@@H]1CCCN1C(=O)[C@H](CCCNC(=N)N)NC(C)=O)C(=O)N(CC(=O)N[C@@H](CN)C(=O)N[C@@H](CCC(C)C)C(=O)O)Cc1ccc(O)cc1 (Ac-RPR[Nva][Gly(N-4-hydroxybenzyl)][Dap][hLeu]-OH)	28%	–
CCC[C@H](NC(=O)[C@H](CCCNC(=N)N)NC(=O)[C@@H]1CCCN1C(=O)[C@H](CCCNC(=N)N)NC(C)=O)C(=O)N[C@@H](Cc1ccc(O)cc1)C(=O)N[C@@H](CN)C(=O)N(CC(=O)O)CC(C)CC (some centres not stated) (HELM PEPTIDE1{[ac].R.P.R.[Nva].Y.[NC[C@H](N[*:1])C(=O)[*:2]].[CCC(C)CN(CC(=O)O)[*:1]]}$$$$V2.0)	4%	–
CCC[C@H](NC(=O)[C@H](CCCNC(=N)N)N(C)C(=O)[C@@H]1CCCN1C(=O)[C@@H](N)CCCNC(=N)N)C(=O)N[C@@H](Cc1ccc(O)cc1)C(=O)N[C@@H](CN)C(=O)N[C@@H](CCC(C)C)C(=O)O (HELM PEPTIDE1{R.P.[meR].[Nva].Y.[NC[C@H](N[*:1])C(=O)[*:2]].[CC(C)CC[C@H](N[*:1])C(=O)O]}$$$$V2.0)	42%	–
CCC[C@H](NC(=O)[C@H](CCCNC(=N)N)NC(=O)[C@@H]1CCCN1C(=O)[C@H](CCCNC(=N)N)NC(C)=O)C(=O)N[C@@H](Cc1ccc(O)cc1)C(=O)N[C@@H](CN)C(=O)N(C)[C@@H](CCC(C)C)C(=O)O (HELM PEPTIDE1{[ac].R.P.R.[Nva].Y.[NC[C@H](N[*:1])C(=O)[*:2]].[CC(C)CC[C@@H](C(=O)O)N(C)[*:1]]}$$$$V2.0)	1%	–
CCC[C@H](NC(=O)[C@H](CCCNC(=N)N)NC(=O)[C@@H]1CCCN1C(=O)[C@H](CCCNC(=N)N)NC(C)=O)C(=O)N(C)[C@@H](Cc1ccc(O)cc1)C(=O)N[C@@H](CN)C(=O)N[C@@H](CCC(C)C)C(N)=O (HELM PEPTIDE1{[ac].R.P.R.[Nva].[meY].[NC[C@H](N[*:1])C(=O)[*:2]].[CC(C)CC[C@H](N[*:1])C(=O)[*:2]].[am]}$$$$V2.0)	40%	–
CCC[C@H](NC(=O)[C@H](CCCNC(=N)N)NC(=O)[C@@H]1CCCN1C(=O)[C@@H](N)CCCNC(=N)N)C(=O)N[C@@H](Cc1ccc(O)cc1)C(=O)N(C)[C@@H](CN)C(=O)N[C@@H](CCC(C)C)C(=O)O (HELM PEPTIDE1{R.P.R.[Nva].Y.[CN([C@@H](CN)C(=O)[*:2])[*:1]].[CC(C)CC[C@H](N[*:1])C(=O)O]}$$$$V2.0)	0%	–
CCC[C@H](NC(=O)[C@H](CCCNC(=N)N)NC(=O)[C@@H]1CCCN1C(=O)[C@H](CCCNC(=N)N)NC(C)=O)C(=O)N[C@@H](Cc1ccc(O)cc1)C(=O)N[C@@H](CN)C(=O)N(C)[C@@H](CCC(C)C)C(N)=O (HELM PEPTIDE1{[ac].R.P.R.[Nva].Y.[NC[C@H](N[*:1])C(=O)[*:2]].[CC(C)CC[C@@H](C(=O)[*:2])N(C)[*:1]].[am]}$$$$V2.0)	29%	–
CCC[C@H](NC(=O)[C@H](CCCNC(=N)N)NC(=O)[C@@H]1CCCN1C(=O)[C@H](CCCNC(=N)N)NC(C)=O)C(=O)N[C@@H](Cc1ccc(O)cc1)C(=O)N[C@@H](CN)C(=O)N[C@@H](CCC(C)C)C(N)=O (HELM PEPTIDE1{[ac].R.P.R.[Nva].Y.[NC[C@H](N[*:1])C(=O)[*:2]].[CC(C)CC[C@H](N[*:1])C(=O)[*:2]].[am]}$$$$V2.0)	92%	45%
CCC[C@H](NC(=O)[C@H](CCCNC(=N)N)NC(=O)[C@@H]1CCCN1C(=O)CNCCCNC(=N)N)C(=O)N[C@@H](Cc1ccc(O)cc1)C(=O)N[C@@H](CN)C(=O)N[C@@H](CCC(C)C)C(N)=O (H-[Gly(N-(CH2)3-guanidino)]PR[Nva]Y[Dap][hLeu]-NH2)	95%	32%
CCC[C@H](NC(=O)[C@H](CCCNC(=N)N)NC(=O)[C@@H]1CCCN1C(=O)[C@H](CCCNC(=N)N)NC(C)=O)C(=O)N[C@@H](Cc1ccc(O)cc1)C(=O)N(C)[C@@H](CN)C(=O)N[C@@H](CCC(C)C)C(N)=O (HELM PEPTIDE1{[ac].R.P.R.[Nva].Y.[CN([C@@H](CN)C(=O)[*:2])[*:1]].[CC(C)CC[C@H](N[*:1])C(=O)[*:2]].[am]}$$$$V2.0)	33%	–

Results, then the compound that gave them:

inhibition [1]	inhibition [2]	Compound
85%	23%	CCC[C@H](NC(=O)[C@H](CCCNC(=N)N)NC(=O)[C@@H]1CCCN1C(=O)[C@@H](N)CCCNC(=N)N)C(=O)N(CC(=O)N[C@@H](CN)C(=O)N[C@@H](CCC(C)C)C(N)=O)Cc1ccc(O)cc1 (H-RPR[Nva][Gly(N-4-hydroxybenzyl)][Dap][hLeu]-NH2)
62%	–	CCC[C@@H](C(=O)N[C@@H](Cc1ccc(O)cc1)C(=O)N[C@@H](CN)C(=O)N[C@@H](CCC(C)C)C(N)=O)N(C)C(=O)[C@H](CCCNC(=N)N)NC(=O)[C@@H]1CCCN1C(=O)[C@@H](N)CCCNC(=N)N (H-RPR[NMeNva]Y[Dap][hLeu]-NH2)
86%	5%	CCC[C@H](NC(=O)[C@H](CCCNC(=N)N)NC(=O)[C@@H]1CCCN1C(=O)[C@@H](N)CCCNC(=N)N)C(=O)N[C@@H](Cc1ccc(O)cc1)C(=O)N[C@@H](CN)C(=O)N(C)[C@@H](CCC(C)C)C(N)=O (HELM PEPTIDE1{R.P.R.[Nva].Y.[NC[C@H](N[*:1])C(=O)[*:2]].[CC(C)CC[C@@H](C(=O)[*:2])N(C)[*:1]].[am]}$$$$V2.0)
39%	–	CCC[C@H](NC(=O)[C@H](CCCNC(=N)N)NC(=O)[C@@H]1CCCN1C(=O)[C@@H](N)CCCNC(=N)N)C(=O)N[C@@H](Cc1ccc(O)cc1)C(=O)N[C@@H](CN)C(=O)N(CC(N)=O)CC(C)CC (some centres not stated) (HELM PEPTIDE1{R.P.R.[Nva].Y.[NC[C@H](N[*:1])C(=O)[*:2]].[CCC(C)CN(CC(=O)[*:2])[*:1]].[am]}$$$$V2.0)
88%	13%	CCC[C@H](NC(=O)[C@H](CCCNC(=N)N)NC(=O)[C@@H]1CCCN1C(=O)[C@@H](N)CCCNC(=N)N)C(=O)N(C)[C@@H](Cc1ccc(O)cc1)C(=O)N[C@@H](CN)C(=O)N[C@@H](CCC(C)C)C(N)=O (HELM PEPTIDE1{R.P.R.[Nva].[meY].[NC[C@H](N[*:1])C(=O)[*:2]].[CC(C)CC[C@H](N[*:1])C(=O)[*:2]].[am]}$$$$V2.0)
95%	51%	CCC[C@H](NC(=O)[C@H](CCCNC(=N)N)NC(=O)[C@@H]1CCCN1C(=O)[C@@H](N)CCCNC(=N)N)C(=O)N[C@@H](Cc1ccc(O)cc1)C(=O)N[C@@H](CN)C(=O)N[C@@H](CCC(C)C)C(=O)O (HELM PEPTIDE1{R.P.R.[Nva].Y.[NC[C@H](N[*:1])C(=O)[*:2]].[CC(C)CC[C@H](N[*:1])C(=O)O]}$$$$V2.0)
16%	–	CCCN(CC(=O)N[C@@H](Cc1ccc(O)cc1)C(=O)N[C@@H](CN)C(=O)N[C@@H](CCC(C)C)C(N)=O)C(=O)[C@H](CCCNC(=N)N)NC(=O)[C@@H]1CCCN1C(=O)[C@@H](N)CCCNC(=N)N (H-RPR[NPrGly]Y[Dap][hLeu]-NH2)
30%	–	CCC[C@H](NC(=O)CN(CCCNC(=N)N)C(=O)[C@@H]1CCCN1C(=O)[C@@H](N)CCCNC(=N)N)C(=O)N[C@@H](Cc1ccc(O)cc1)C(=O)N[C@@H](CN)C(=O)N[C@@H](CCC(C)C)C(N)=O (H-RP[Gly(N-(CH2)3-guanidino)][Nva]Y[Dap][hLeu]-NH2)
92%	39%	CCC[C@H](NC(=O)[C@H](CCCNC(=N)N)N(C)C(=O)[C@@H]1CCCN1C(=O)[C@@H](N)CCCNC(=N)N)C(=O)N[C@@H](Cc1ccc(O)cc1)C(=O)N[C@@H](CN)C(=O)N[C@@H](CCC(C)C)C(N)=O (HELM PEPTIDE1{R.P.[meR].[Nva].Y.[NC[C@H](N[*:1])C(=O)[*:2]].[CC(C)CC[C@H](N[*:1])C(=O)[*:2]].[am]}$$$$V2.0)
49%	–	CCC[C@H](NC(=O)[C@H](CCCNC(=N)N)NC(=O)[C@@H]1CCCN1C(=O)[C@H](CCCNC(=N)N)NC(C)=O)C(=O)N(CC(=O)N[C@@H](CN)C(=O)N[C@@H](CCC(C)C)C(N)=O)Cc1ccc(O)cc1 (Ac-RPR[Nva][Gly(N-4-hydroxybenzyl)][Dap][hLeu]-NH2)
75%	–	CCC[C@H](NC(=O)[C@H](CCCNC(=N)N)NC(=O)[C@@H]1CCCN1C(=O)[C@@H](N)CCCNC(=N)N)C(=O)N[C@@H](Cc1ccc(O)cc1)C(=O)N(C)[C@@H](CN)C(=O)N[C@@H](CCC(C)C)C(N)=O (HELM PEPTIDE1{R.P.R.[Nva].Y.[CN([C@@H](CN)C(=O)[*:2])[*:1]].[CC(C)CC[C@H](N[*:1])C(=O)[*:2]].[am]}$$$$V2.0)
0%	–	CCCN(CC(=O)N[C@@H](Cc1ccc(O)cc1)C(=O)N[C@@H](CN)C(=O)N[C@@H](CCC(C)C)C(N)=O)C(=O)[C@H](CCCNC(=N)N)NC(=O)[C@@H]1CCCN1C(=O)[C@H](CCCNC(=N)N)NC(C)=O (Ac-RPR[NPrGly]Y[Dap][hLeu]-NH2)
